Only some compounds are listed: those with a hit (about 3.1% of all), similar ones and a draw of the others.
SENP8 block-1: blocks human SENP8 cleavage of Nedd8 substrate; AID 602440; recombinant SENP8, Nedd8 substrate fluorescence; inhibition, % at 20 µM; 360,000 tested, 0.64% active; in the data active means inhibition mostly above about 40%, no sharp cut-off; inactive means mostly below about 27%
SENP6 block: SENP6 protease inhibition; 330,000 tested, 1.8% active; Q9GZR1; AID 2599; inhibition, % at 10 µM; Recombinant SENP6 catalytic domain, aminoluciferin luminescence;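 active means inhibition above about 50% at the single tested dose, limit read from the data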;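 further: plate controls were DMSO wells with enzyme for no effect and DMSO wells lacking enzyme for full effect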
UBC13 inh: human UBC13 polyubiquitination inhibition; P61088; UBC13 polyubiquitin chain formation, TR-FRET; inhibition, % at 20 µM; 330,000 tested, 0.47% active; AID 485273; in the data active means inhibition above about 45%, passing the limit was not always enough
Target sequence (P61088 whole entry, looked up): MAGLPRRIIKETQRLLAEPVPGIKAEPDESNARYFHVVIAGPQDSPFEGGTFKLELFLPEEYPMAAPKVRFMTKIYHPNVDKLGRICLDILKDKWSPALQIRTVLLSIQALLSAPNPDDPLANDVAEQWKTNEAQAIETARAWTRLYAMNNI
SENP7 inh: inhibitors of human SENP7 protease; recombinant SENP7, Z-RLRGG-aminoluciferin luminescence, 40 min; AID 434973; inhibition, % at 5 µM; Q9BQF6; 330,000 tested, 1.5% active;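 active means inhibition above about 50% at the single test dose, limit read from the data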;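 further: plate controls were DMSO with enzyme for no effect and no enzyme buffer wells for full effect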
Target sequence (Q9BQF6 706-1050 limits assumed): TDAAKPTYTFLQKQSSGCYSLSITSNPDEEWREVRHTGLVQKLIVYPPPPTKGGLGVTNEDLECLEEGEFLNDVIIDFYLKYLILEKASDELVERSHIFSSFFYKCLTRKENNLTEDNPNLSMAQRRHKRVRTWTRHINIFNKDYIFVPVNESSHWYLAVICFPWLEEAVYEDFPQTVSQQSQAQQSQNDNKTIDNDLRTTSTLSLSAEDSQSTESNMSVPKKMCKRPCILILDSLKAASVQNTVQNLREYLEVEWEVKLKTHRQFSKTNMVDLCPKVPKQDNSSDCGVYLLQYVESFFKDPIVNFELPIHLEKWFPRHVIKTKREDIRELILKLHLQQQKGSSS
Apaf-1 inh: blocks human Apaf-1 apoptosome activity | O14727 | AID 489030 | inhibition, % at 20 µM | reconstituted apoptosome caspase-3 activity, DEVD-Rh110 fluorescence | 330,000 tested, 0.71% active; active means inhibition of at least 40% at 20 µM;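 further: plate controls were DMSO wells for no effect and DEVD-CHO caspase inhibitor wells for full effect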
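Material: cell-free apoptosome with Apaf-1, procaspase-3 and caspase-9; Buffer or medium: Hepes pH 7.5 with detergent and BSA; Reagent: cytochrome c trigger plus (Z-DEVD)2-Rh110 caspase-3 substrate; Times: compound with Apaf-1, dATP, procaspase-3 30 min, then 50 min reaction, room temperature; Technique: Rh110 fluorescence intensity.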
SENP8 block-2: SENP8 protease inhibition. purified SENP8, Z-RLRGG-aminoluciferin cleavage, luminescence. AID 2540. inhibition, % at 10 µM. Q96LD8. 330,000 tested, 1.2% active; in the data active means inhibition above about 50%
SENP8 confirm: confirmation of human SENP8 protease inhibitors; inhibition, % at 12.5 µM; 6,200 tested, 40% active; Recombinant SENP8, Z-RLRGG-aminoluciferin luminescence, 60 min; AID 488912; shares compounds with SENP7 inh;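 active means mean inhibition across replicates above about 50%, limit read from the data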
SENP6 conf: confirmation of human SENP6 protease inhibitors. 6,200 tested, 58% active. recombinant SENP6, Z-RLRGG-aminoluciferin luminescence. shares compounds with SENP7 inh. inhibition, % at 12.5 µM
SENP7 conf: confirmation of human SENP7 protease inhibitors; 6,200 tested, 69% active; inhibition, % at 12.5 µM; recombinant SENP7, Z-RLRGG-aminoluciferin luminescence, 40 min; shares compounds with SENP7 inh
Casp3 SENP sel: caspase-3 inhibition (SENP selectivity assay); 6,200 tested, 60% active; inhibition, % at 12.5 µM; AID 488918; shares compounds with SENP7 inh; purified caspase-3, Z-DEVD-aminoluciferin luminescence, 60 min;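 active means mean inhibition above about 50%, limit read from the data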;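 further: plate controls were enzyme with DMSO for no effect and wells without caspase-3 for full effect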
Luc interf: counter-screen for SENP inhibitors: luminescence interference | shares compounds with SENP7 inh | Pre-incubated SENP8/Z-RLRGG-aminoluciferin, luciferase luminescence interference | inhibition, % at 12.5 µM | 6,200 tested, 39% active;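 active means mean inhibition above about 50% when retested at one dose, limit read from the data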;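 further: plate controls were DMSO wells with completed reaction for no effect and substrate without enzyme for full effect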
The depositor's hits bear a star; x = not tested or not shown.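 How the source made its calls, unless noted: active means mean inhibition above about 50% in the one-dose retest (limit read from the data); inactive means the rest.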

SMILES	SENP8 block-1	SENP6 block	UBC13 inh	SENP7 inh	Apaf-1 inh	SENP8 block-2	SENP8 confirm	SENP6 conf	SENP7 conf	Casp3 SENP sel	Luc interf
CC(C)CCOCC(=O)Nc1cccc(C(=O)O)c1	7	58*	-6	41	4	9	38	35	73*	18	62*
COc1ccc2nc(NC(=O)c3ccco3)sc2c1	-204	88*	8	93*	-1	87*	93*	93*	101*	94*	79*
O=C(Nc1cccnc1)c1cc2cc(Br)ccc2o1	5	91*	4	92*	2	85*	89*	88*	100*	91*	32
COc1cc(C(=O)Nc2scc(-c3ccc(C)cc3)c2C(=O)O)cc(OC)c1OC	-147	-9	-10	-9	14	0	x	x	x	x	x
Fc1ccccc1-c1nc(-c2ccc(Br)o2)no1	12	84*	0	89*	9	85*	-12	83*	97*	68*	23
COc1cc2ccccc2cc1C(=O)Nc1sc2c(c1C(N)=O)CCN(C(C)C)C2	-383	5	31	-7	51*	-4	x	x	x	x	x
CC(C)(C)C(=O)CSc1nc2c(c(-c3cccs3)c1C#N)CCC2	-222	5	34	-5	-4	-2	x	x	x	x	x
CCCCc1ccc(-c2nc(-c3ccncc3)no2)cc1	0	21	1	90*	10	83*	11	11	9	-5	2
O=C(c1cc([N+](=O)[O-])ccc1Cl)N1CCN(Cc2ccc3c(c2)OCO3)CC1	19	-9	-7	5	1	1	x	x	x	x	x
O=C(c1cccc(Br)c1)c1coc2ccc(O)cc12	18	86*	18	72*	3	84*	56*	73*	95*	51*	24
Cc1ccc(O)c(-c2cc(-c3ccccc3F)[nH]n2)c1	23	62*	12	55*	17	57*	66*	72*	92*	28	14
O=C(O)CCCN1C(=O)C2C3CCC(C3)C2C1=O (stereo not drawn)	38	x	x	x	x	x	x	x	x	x	x
CC(=O)Nc1ccc(C(=O)COC(=O)C2CCCCC2)c(F)c1	1	78*	17	58*	-7	57*	10	46	80*	43	9
COCCN1C(=O)COc2ccccc2C1C(=O)NC1CCCCC1 (stereo not drawn)	14	x	x	x	x	x	x	x	x	x	x
COC(=O)c1ccc(C(=O)N2CCCCCC2(C)C(=O)NC(C)C)cc1 (stereo not drawn)	2	x	x	x	x	x	x	x	x	x	x
CC(=Nc1ccccc1)c1sc2ccccc2c1O	-76	85*	1	76*	15	80*	88*	88*	98*	77*	76*
COc1ccc(-c2cc(=O)c3c(O)c(OC)c(O)cc3o2)cc1	6	84*	3	87*	12	83*	90*	90*	99*	89*	55*
O=S1(=O)CC(N2CCSCC2)CN1Cc1cn(Cc2cccc(C(F)(F)F)c2)nn1 (stereo not drawn)	1	x	x	x	x	x	x	x	x	x	x
Cc1ccc(-c2noc(-c3cccs3)n2)cc1	10	95*	-1	-5	-16	95*	14	97*	103*	90*	70*
O=C(NC1CCC1)C1CCC(=O)N(Cc2ccc(Cl)cc2)C1 (stereo not drawn)	14	x	x	x	x	x	x	x	x	x	x
COc1cccc(NC(=O)c2cc3ccccc3oc2=O)c1	17	94*	-3	100*	-5	90*	-8	4	-3	10	5
CCOC(=O)c1[nH]c2cc(OC)c(OC)cc2c1N	-275	0	-8	2	-3	-4	x	x	x	x	x
Cc1cc2c(cc1C)-n1nnnc1C(N(Cc1ccccc1)Cc1ccccc1)C(=O)N2 (stereo not drawn)	7	x	x	x	x	x	x	x	x	x	x
COC(=O)c1c(NC(=O)c2ccco2)sc2c1CCC2	-401	-6	12	2	19	-4	x	x	x	x	x
O=C1CC(/C=C/c2ccccc2)=Nc2ccccc2N1	-46	67*	-2	50	9	47	46	44	56*	33	6
SMILES	SENP8 block-1	SENP6 block	UBC13 inh	SENP7 inh	Apaf-1 inh	SENP8 block-2	SENP8 confirm	SENP6 conf	SENP7 conf	Casp3 SENP sel	Luc interf
Nc1nc(-c2ccc3c(c2)OCCO3)cs1	9	31	14	3	2	-9	x	x	x	x	x
Cc1c(C(C)(C)C)sc(=NC(=O)c2ccccc2O)n1C	-288	63*	20	72*	18	60*	19	12	2	12	-3
OCCN1CCN(c2ncnc3c2ncn3[C@H]2CN(Cc3cccs3)C[C@@H](CO)O2)CC1	16	x	x	x	x	x	x	x	x	x	x
O=C(C1CCC(C(=O)N2CCc3ccccc32)CC1)N1CCc2ccccc21 (stereo not drawn)	4	1	-3	4	27	5	x	x	x	x	x
CCc1nc2ccc(C(=O)NCc3ccc(OC)cc3)cn2c1N(CC)CCOC	-2	x	x	x	x	x	x	x	x	x	x
CNC(=O)c1ccc(NC(=O)C2CCN(c3ncnc4sc(C)c(C)c34)CC2)cc1	0	9	5	6	11	6	x	x	x	x	x
O=C(CC(=O)c1ccccc1)Nc1cccnc1	4	-20	-24	-2	-9	-17	x	x	x	x	x
O=C1CC(/C=C/c2ccc(Cl)cc2)=Nc2ccccc2N1	5	23	-17	-1	32	16	x	x	x	x	x
Cc1cc2nc(-c3ccc(SCC(=O)Nc4ccc(S(=O)(=O)NC5CC5)cc4)nc3)[nH]c2cc1C	-418	29	2	63*	1	1	13	18	78*	39	20
O=C(Nc1cccc(C(F)(F)F)c1)c1cc[n+]([O-])cc1	4	-31	-3	-7	11	-7	x	x	x	x	x
Cc1ccc(OC/C(O)=C(\C#N)c2nc3ccccc3s2)cc1	2	70*	-13	19	0	76*	78*	80*	76*	75*	43
CCCCN(C(=O)c1ccccc1Cl)C(CC(C)C)c1nc2ccccc2[nH]1 (stereo not drawn)	21	x	x	x	x	x	x	x	x	x	x
CCOc1ncccc1C(=O)OCC(=O)c1cc(C)n(Cc2ccco2)c1C	4	71*	-10	36	20	37	70*	66*	87*	58*	26

Assay outcomes deposited in PubChem BioAssay by Sanford-Burnham Center for Chemical Genomics.
